# Test results as given in publication PMC5677758 (Journal of the American Chemical Society, 2017).
# Target: T1, GBA3 (Homo sapiens, UniProt Q9H227)
# T1 sequence (Q9H227 1-469): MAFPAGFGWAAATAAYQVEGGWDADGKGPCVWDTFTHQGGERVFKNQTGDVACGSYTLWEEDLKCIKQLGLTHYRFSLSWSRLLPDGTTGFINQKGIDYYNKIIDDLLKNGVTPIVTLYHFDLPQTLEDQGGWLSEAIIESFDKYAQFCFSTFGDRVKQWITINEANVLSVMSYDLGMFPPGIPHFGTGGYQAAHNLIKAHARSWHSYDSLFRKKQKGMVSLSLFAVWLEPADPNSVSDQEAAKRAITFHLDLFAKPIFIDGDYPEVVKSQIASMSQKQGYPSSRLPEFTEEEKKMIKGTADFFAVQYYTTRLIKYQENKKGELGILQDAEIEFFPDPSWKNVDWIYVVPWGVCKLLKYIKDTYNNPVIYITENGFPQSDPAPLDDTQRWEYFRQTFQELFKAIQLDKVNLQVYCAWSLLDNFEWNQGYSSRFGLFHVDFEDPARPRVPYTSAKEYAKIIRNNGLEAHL
# Assay: GBA3 in vitro assay, homogenates of HEK293T overexpressing GBA3
# Type: biochemical
# Procedure, shortened: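 Lysate from HEK293T cells stably overexpressing human GBA3 was pretreated 30 min with 1 mM conduritol β epoxide to block GBA1. Assay in 100 mM Hepes pH 7.0 with 0.1% BSA for 1 h, with 0.05–5 mM 4MU-β-D-glucopyranoside plus inhibitor and no inhibitor preincubation. […] Duplicates; Ki from curve fit.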
structure (smiles),measurement,value
"CCCCN1C[C@H](O)[C@@H](O)[C@H](O)[C@H]1CO [compound 1, N-butyldeoxynojirimycin]",Ki,> 1000 µM
